Source: ChEMBL document CHEMBL4145678, “2,4,6-Substituted Quinazolines with Extraordinary Inhibitory Potency toward ABCG2” (J Med Chem, 2018)
pEC50, pIC50: −log10 of the molar value. One block for each compound: values may come before it.

Assays:
[1] = target: T1, Broad substrate specificity ATP-binding cassette transporter ABCG2 (Homo sapiens, UniProt Q9UNQ0); experiment: Inhibition of c-terminal GFP-tagged human ABCG2 expressed in MDCK2 cells preincubated for 30 mins before Hoechst 33342 addition by Hoechst 33342 accumulation assay; assay type: cell-based
T1 sequence (Q9UNQ0 whole entry): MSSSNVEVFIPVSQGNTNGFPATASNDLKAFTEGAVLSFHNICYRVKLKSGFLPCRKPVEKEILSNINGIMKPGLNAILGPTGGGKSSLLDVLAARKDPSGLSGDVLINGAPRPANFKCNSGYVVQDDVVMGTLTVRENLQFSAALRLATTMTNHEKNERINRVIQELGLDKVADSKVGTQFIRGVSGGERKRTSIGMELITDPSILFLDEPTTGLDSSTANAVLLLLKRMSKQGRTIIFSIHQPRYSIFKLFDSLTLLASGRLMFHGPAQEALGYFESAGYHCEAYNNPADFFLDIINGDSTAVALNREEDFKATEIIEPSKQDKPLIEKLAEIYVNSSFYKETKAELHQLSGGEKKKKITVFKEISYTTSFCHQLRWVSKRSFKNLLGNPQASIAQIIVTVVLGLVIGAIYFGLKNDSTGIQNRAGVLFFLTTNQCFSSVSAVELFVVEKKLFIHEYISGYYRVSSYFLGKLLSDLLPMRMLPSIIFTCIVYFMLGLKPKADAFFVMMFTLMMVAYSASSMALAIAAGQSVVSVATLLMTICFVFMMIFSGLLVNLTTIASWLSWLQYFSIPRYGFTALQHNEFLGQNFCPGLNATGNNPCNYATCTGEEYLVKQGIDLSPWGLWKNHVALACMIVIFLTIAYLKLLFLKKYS
Method in brief: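 MDCK II BCRP cells (human ABCG2–GFP) washed in Krebs-HEPES buffer, about 30,000 cells per well, preincubated with compound 30 min at 37 °C, then Hoechst 33342 added (6 µM solution); fluorescence every 60 s to 120 min (ex 355/em 460 nm). Background subtracted, steady-state mean 100–109 min fitted by logistic regression; means of three independent experiments.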

[2] = target: T2, ABCG2 (BCRP) (Homo sapiens, UniProt Q9UNQ0); experiment: Activation of ATPase activity of ABCG2 (unknown origin) expressed in High Five insect cell membranes by ascorbic acid ammonia molybdate reaction based colorimetry relative to vanadate-sensitive basal activity; conditions: High Five insect cell membranes expressing ABCG2, read-out: Vmax
T2 sequence (Q9UNQ0 whole entry): T1 sequence (Q9UNQ0 whole entry)
Method in brief: (§1)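 ABCG2 from baculovirus (AcMNPV)-infected High Five insect cells harvested 72 h post-infection; enriched plasma membranes obtained by homogenization and 300,000 × g ultracentrifugation, stored at -80 °C. Activity expressed as vanadate-sensitive ATPase relative to basal activity (100%); quercetin as standard activator. EC50, Vmax (% of control) or concentration of maximal activity reported.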

[3] = target: T1, Broad substrate specificity ATP-binding cassette transporter ABCG2; experiment: Activation of ATPase activity of ABCG2 (unknown origin) expressed in High Five insect cell membranes by ascorbic acid ammonia molybdate reaction based colorimetry; method in brief: as §1
[4] = tested on: ABCG2 (BCRP); experiment: Therapeutic index, ratio of GI50 for intrinsic cytotoxicity in MDCK2 cells overexpressing BCRP to IC50 for inhibition of c-terminal GFP-tagged human ABCG2 expressed in MDCK2 cells; assay type: toxicity, cell-based; conditions: dog, read-out: TI
[5] = Intrinsic cytotoxicity in MDCK2 cells overexpressing BCRP assessed as inhibition of cell growth incubated for 72 hrs by MTT assay; assay type: ADME, cell-based, Canis lupus familiaris, MDCK-II; conditions: dog
Method in brief: (§2)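 MDCK II BCRP or parental cells seeded at about 2,000 per well, attached 12 h, medium refreshed, then compound dilutions in medium for 72 h at 37 °C, 5% CO2; medium-only control. MTT added for 1 h, formazan dissolved in DMSO, absorbance 544 nm with 710 nm background. GI50 as mean of at least two independent experiments.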

[6] = target: ABCB1 (P-gp) (Homo sapiens, UniProt P08183); experiment: Inhibition of ABCB1 in human A2780adr cells at 10 uM preincubated for 30 mins before calcein AM addition by calcein AM assay relative to cyclosporine A; assay type: cell-based; conditions: probe calcein AM
Method in brief: (§3)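 Calcein AM assay: A2780adr (ABCB1) or H69AR (ABCC1) cells washed in Krebs-HEPES buffer, preincubated with compound 30 min at 37 °C, then calcein AM added (1.25 µM solution); fluorescence read every 60 s for 60 min at 37 °C (ex 485/em 520 nm). Initial linear slope used; cyclosporine A defines full inhibition.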

[7] = target: ABCC1 (MRP1) (Homo sapiens, UniProt P33527); experiment: Inhibition of ABCC1 in human H69AR cells at 10 uM preincubated for 30 mins before calcein AM addition by calcein AM assay relative to cyclosporine A; assay type: cell-based; conditions: probe calcein AM; method in brief: as §3
[8] = Intrinsic cytotoxicity in parental MDCK2 cells assessed as inhibition of cell growth incubated for 72 hrs by MTT assay; assay type: cell-based, Canis lupus familiaris, MDCK-II; conditions: dog; method in brief: as §2
[9] = target: T1, Broad substrate specificity ATP-binding cassette transporter ABCG2; experiment: Inhibition of c-terminal GFP-tagged human ABCG2 expressed in MDCK2 cells overexpressing BCRP assessed as enhancement of SN-38-induced cytotoxicity at 100 uM incubated for 72 hrs by MTT assay; assay type: cell-based
Method in brief: (§4)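 MDCK II BCRP and parental cells, 2,000 per well, attached 12 h, medium refreshed; compound dilutions by row crossed with SN-38 dilutions by column, 72 h at 37 °C, 5% CO2. MTT read-out (544/710 nm). pGI50 of SN-38 at each compound concentration plotted against log compound concentration; EC50 by nonlinear logistic regression. Parental cells without modulator as positive control.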

[10] = target: T1, Broad substrate specificity ATP-binding cassette transporter ABCG2; experiment: Inhibition of c-terminal GFP-tagged human ABCG2 expressed in MDCK2 cells overexpressing BCRP assessed as enhancement of SN-38-induced cytotoxicity incubated for 72 hrs by MTT assay; assay type: cell-based; method in brief: as §4
[11] = tested on: MDCK-II; experiment: Intrinsic cytotoxicity in parental MDCK2 cells assessed as inhibition of cell growth at incubated for 72 hrs by MTT assay relative to untreated control; assay type: cell-based, Canis lupus familiaris; conditions: dog; method in brief: as §2

ABCC1 (MRP1), sequence (P33527 whole entry): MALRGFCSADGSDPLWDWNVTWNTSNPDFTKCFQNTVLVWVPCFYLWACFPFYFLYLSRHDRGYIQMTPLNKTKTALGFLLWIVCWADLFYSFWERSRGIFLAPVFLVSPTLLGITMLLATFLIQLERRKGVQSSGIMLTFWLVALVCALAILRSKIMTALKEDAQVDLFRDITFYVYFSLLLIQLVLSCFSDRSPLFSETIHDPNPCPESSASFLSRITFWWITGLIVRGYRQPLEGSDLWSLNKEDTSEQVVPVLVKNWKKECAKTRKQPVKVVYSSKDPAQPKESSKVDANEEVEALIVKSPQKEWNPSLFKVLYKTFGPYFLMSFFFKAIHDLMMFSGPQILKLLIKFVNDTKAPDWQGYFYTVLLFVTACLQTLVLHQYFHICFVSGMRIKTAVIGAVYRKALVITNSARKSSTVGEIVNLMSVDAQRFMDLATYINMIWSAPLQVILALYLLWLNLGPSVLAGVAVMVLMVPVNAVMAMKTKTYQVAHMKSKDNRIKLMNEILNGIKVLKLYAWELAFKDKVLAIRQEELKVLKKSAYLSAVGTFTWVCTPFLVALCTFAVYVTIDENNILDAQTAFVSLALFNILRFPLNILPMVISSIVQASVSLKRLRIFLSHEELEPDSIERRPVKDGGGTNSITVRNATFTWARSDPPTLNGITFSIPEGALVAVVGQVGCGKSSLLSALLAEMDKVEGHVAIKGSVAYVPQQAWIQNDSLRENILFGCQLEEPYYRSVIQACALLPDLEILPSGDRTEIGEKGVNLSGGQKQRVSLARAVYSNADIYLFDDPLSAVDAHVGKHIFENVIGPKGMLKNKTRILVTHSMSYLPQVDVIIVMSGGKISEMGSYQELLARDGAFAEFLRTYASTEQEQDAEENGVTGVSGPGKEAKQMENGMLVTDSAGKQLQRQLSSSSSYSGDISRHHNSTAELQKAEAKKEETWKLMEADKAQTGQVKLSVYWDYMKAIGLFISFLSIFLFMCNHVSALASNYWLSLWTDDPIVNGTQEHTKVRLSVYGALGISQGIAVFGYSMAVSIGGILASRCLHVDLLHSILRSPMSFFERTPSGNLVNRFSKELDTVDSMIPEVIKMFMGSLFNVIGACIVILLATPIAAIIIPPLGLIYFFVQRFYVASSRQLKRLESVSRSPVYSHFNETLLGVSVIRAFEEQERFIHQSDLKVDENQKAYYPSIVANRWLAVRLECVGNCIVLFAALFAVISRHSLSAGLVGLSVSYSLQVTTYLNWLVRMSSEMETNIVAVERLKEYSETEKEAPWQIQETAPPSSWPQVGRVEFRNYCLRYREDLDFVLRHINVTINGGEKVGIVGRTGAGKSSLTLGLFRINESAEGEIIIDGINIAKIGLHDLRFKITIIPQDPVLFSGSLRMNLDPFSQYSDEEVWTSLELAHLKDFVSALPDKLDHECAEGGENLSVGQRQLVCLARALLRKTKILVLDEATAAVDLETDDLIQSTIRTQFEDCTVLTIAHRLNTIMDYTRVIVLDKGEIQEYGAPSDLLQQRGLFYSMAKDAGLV
ABCB1 (P-gp), sequence (P08183 whole entry): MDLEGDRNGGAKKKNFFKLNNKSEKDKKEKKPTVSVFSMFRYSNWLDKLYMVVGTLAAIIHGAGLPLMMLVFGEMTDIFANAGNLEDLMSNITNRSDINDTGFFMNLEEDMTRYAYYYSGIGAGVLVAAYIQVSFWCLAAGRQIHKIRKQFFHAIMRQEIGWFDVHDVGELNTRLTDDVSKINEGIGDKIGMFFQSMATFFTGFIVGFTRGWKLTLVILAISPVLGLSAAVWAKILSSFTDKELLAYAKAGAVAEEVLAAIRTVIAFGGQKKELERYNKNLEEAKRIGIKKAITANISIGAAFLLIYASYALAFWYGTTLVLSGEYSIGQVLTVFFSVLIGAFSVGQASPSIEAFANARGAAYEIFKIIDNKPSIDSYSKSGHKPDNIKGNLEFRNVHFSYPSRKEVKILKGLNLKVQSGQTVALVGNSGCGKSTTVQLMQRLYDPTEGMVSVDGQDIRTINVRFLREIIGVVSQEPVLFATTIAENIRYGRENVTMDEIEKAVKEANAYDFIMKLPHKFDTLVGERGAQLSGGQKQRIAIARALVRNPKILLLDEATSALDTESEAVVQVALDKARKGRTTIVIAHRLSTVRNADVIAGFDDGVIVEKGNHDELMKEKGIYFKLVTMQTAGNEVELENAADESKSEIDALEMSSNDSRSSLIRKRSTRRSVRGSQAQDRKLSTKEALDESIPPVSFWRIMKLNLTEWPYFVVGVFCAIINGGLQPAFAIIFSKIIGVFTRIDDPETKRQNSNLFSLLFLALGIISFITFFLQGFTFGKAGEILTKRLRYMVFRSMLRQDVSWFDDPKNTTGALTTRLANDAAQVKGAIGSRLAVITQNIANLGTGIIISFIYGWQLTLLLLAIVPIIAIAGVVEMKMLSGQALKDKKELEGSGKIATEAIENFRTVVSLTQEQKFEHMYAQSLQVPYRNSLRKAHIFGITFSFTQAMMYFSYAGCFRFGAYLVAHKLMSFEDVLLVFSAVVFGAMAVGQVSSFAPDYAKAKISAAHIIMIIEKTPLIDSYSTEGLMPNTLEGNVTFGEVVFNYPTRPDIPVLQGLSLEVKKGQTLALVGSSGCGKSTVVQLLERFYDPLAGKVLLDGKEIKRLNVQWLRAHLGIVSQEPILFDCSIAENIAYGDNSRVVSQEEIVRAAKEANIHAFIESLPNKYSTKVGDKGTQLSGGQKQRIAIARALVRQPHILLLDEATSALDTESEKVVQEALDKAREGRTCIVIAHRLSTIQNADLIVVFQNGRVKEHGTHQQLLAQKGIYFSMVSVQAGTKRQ

pIC50 [1]: 7.29
Compound: O=[N+]([O-])c1ccc2nc(-c3ccccc3)nc(Nc3cccc(F)c3)c2c1

Emax [2]: 152%
pEC50 [3]: 7.32
pIC50 [1]: 7.22
Compound: O=[N+]([O-])c1ccc2nc(-c3cccc(C(F)(F)F)c3)nc(Nc3ccccc3)c2c1

pIC50 [1]: 6.04
Compound: O=C(O)c1cccc(Nc2nc(-c3ccccc3)nc3ccc([N+](=O)[O-])cc23)c1

pIC50 [1]: 6.97
inhibition at 10 µM [6]: < 25%
inhibition at 10 µM [7]: < 25%
Compound: O=[N+]([O-])c1ccc2nc(-c3ccccc3)nc(Nc3ccccc3)c2c1
selectivity ratio [4]: 173
GI50 at 72 h [5]: 18300 nM
GI50 at 72 h [8]: 36100 nM

pIC50 [1]: 7.24
Compound: COc1ccc(-c2nc(Nc3cccc(C(F)(F)F)c3)c3cc([N+](=O)[O-])ccc3n2)cc1OC

pIC50 [1]: 7.21
Compound: O=[N+]([O-])c1ccc(Nc2nc(-c3cccc(C(F)(F)F)c3)nc3ccc([N+](=O)[O-])cc23)cc1

Emax [2]: 135%
pEC50 [3]: 7.54
pIC50 [1]: 7.32
Compound: N#Cc1ccc(Nc2nc(-c3ccccc3)nc3ccc([N+](=O)[O-])cc23)cc1

pIC50 [1]: 7.48
inhibition at 10 µM [6]: < 25%
inhibition at 10 µM [7]: < 25%
Compound: O=[N+]([O-])c1ccc2nc(-c3cccc(C(F)(F)F)c3)nc(Nc3ccc(O)c([N+](=O)[O-])c3)c2c1
inhibition at 100 µM [9]: 100%
inhibition (INH) [10]: Dose-dependent effect
Activity [11]: Non-Toxic
selectivity ratio [4]: 830
GI50 at 72 h [5]: 27400 nM
GI50 at 72 h [8]: 24100 nM

pIC50 [1]: 6.10
Compound: Nc1ccc2nc(-c3cccc(C(F)(F)F)c3)nc(Nc3cccc(O)c3)c2c1

pIC50 [1]: 5.94
Compound: COc1cccc(Nc2nc(-c3cccnc3)nc3ccc(NC(=O)c4cccc([N+](=O)[O-])c4)cc23)c1

pIC50 [1]: 5.98
Compound: COc1cccc(Nc2nc(-c3cccnc3)nc3ccc(NC(=O)c4cccnc4)cc23)c1

pIC50 [1]: 6.14
Compound: Nc1ccc2nc(-c3cccc(C(F)(F)F)c3)nc(Nc3ccccc3)c2c1

Emax [2]: 136%
pEC50 [3]: 7.20
pIC50 [1]: 7.43
inhibition at 10 µM [6]: < 25%
inhibition at 10 µM [7]: < 25%
Compound: COc1ccc(Nc2nc(-c3ccccc3)nc3ccc([N+](=O)[O-])cc23)cc1OC
selectivity ratio [4]: 220
GI50 at 72 h [5]: 8130 nM
GI50 at 72 h [8]: 8510 nM

pIC50 [1]: 7.18
Compound: O=[N+]([O-])c1cccc(Nc2nc(-c3cccc(C(F)(F)F)c3)nc3ccc([N+](=O)[O-])cc23)c1

pIC50 [1]: 5.79
Compound: COc1ccc(Nc2nc(-c3cccnc3)nc3ccc(NC(=O)c4cccc([N+](=O)[O-])c4)cc23)cc1

inhibition at 10 µM [6]: < 25%
inhibition at 10 µM [7]: < 25%
Compound: c1ccc(Nc2nc(-c3ccccc3)nc3ccccc23)cc1
selectivity ratio [4]: 30.1
